Only some compounds are listed: those with a hit (about 2.3% of all), similar ones and a draw of the others.
STAT3 inh-1 = inhibitors of IL-6 induced STAT3 signaling | U3A cells, IL-6 STAT3-luciferase reporter, luminescence; host cell line lacks STAT1 | inhibition, % at 5.5 µM | 190,000 tested, 0.89% active;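 active means inhibition above the mean inhibition across all screened compounds plus 3 SD, cut at about 44% in these data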
C8 TRAIL sens = caspase-8 TRAIL sensitization. NB7+C8 cells + TRAIL, ATPlite viability luminescence. 360,000 tested, 1% active. inhibition (viability loss, TRAIL sensitization), % at 10 µM;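 active means compounds causing at least 50% loss of cell viability in the single-dose screen, relative to plate controls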
STAT1 blocker = inhibitors of IFN-gamma induced STAT1 signaling; NIH 3T3 STAT1-luciferase reporter, luminescence; inhibition, % at 5.5 µM; 200,000 tested, 0.35% active; AID 920;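 active means inhibition above a set limit, the mean inhibition across all tested compounds plus 3 SD, cut at about 34% in these data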
STAT3 activator = STAT3 signaling activation. 190,000 tested, 0.91% active. U3A cells, IL-6 STAT3-luciferase reporter, luminescence; 100% = signal with IL-6 EC80 alone. activation (% of control), % at 5.6 µM;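 active means activation above the screen-wide mean of compound activation plus 3 SD, cut at about 130% in these data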
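Detection: reporter luminescence signal / Assay system: STAT1-lacking human U3A cells, STAT3 luciferase reporter / Incubation: compound pre-incubation 1 h before IL-6, then 6 h stimulation at 37 °C / Control set: IL-6-only high control / Read-out: % activation relative to IL-6 control / Probe or stimulus: Interleukin-6, 33 ng/mL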
PPC-1+TRAIL kill = PPC-1 cancer cell killing with TRAIL present. PPC-1 cells + TRAIL, ATPLite viability luminescence. cell killing (% activity), % at 4 µM or 5 µM. 220,000 tested, 0.41% active. AID 1443;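 active means cell killing above 50% in the first pass at 4 µM, then a duplicate retest at 5 µM averaging 50% or more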
HSP90 inh = blocks HSP90-mediated luciferase refolding in reticulocyte lysate; AID 1789; Rabbit reticulocyte lysate, luciferase refolding luminescence, 3 h; inhibition, % at 5.6 µM; 290,000 tested, 0.91% active;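 active means inhibition above the screen-wide mean plus 3 SD, computed separately per campaign, cut at about 16% in these data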;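 further: inhibitors lower the luminescence because luciferase stays unfolded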
STAT3 inh-2 = confirmation of STAT3 signaling inhibitors. shares compounds with STAT3 inh-1. inhibition, % at 5.7 µM. U3A cells, IL-6 STAT3 luciferase reporter, luminescence; cell line lacks STAT1. 1,200 tested, 45% active. AID 1265;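 active means inhibition above the hit cutoff computed for the primary STAT3 screen, cut at about 44% in these data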
NFkB inh STAT3ct = counter-screen for STAT3 inhibitors: NF-kappaB inhibition; shares compounds with STAT3 inh-1; HEK293T NF-kB luciferase reporter, TNF-alpha induced; inhibition, % at 5.7 µM; 1,200 tested, 36% active; AID 1308;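 active means inhibition above the mean of solvent-only control wells plus 3 SD, cutoff set per campaign, cut at about 13% in these data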
STAT1 inh STAT3c = STAT1 inhibition in STAT3 inhibitor counter-screen; shares compounds with STAT3 inh-1; NIH 3T3 STAT1-luciferase reporter, IFN-gamma induced, luminescence; inhibition, % at 5.7 µM; 1,200 tested, 27% active; AID 1317;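 active means inhibition above the mean plus 3 SD of solvent-only control wells, limit set per screening run, cut at about 16% in these data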
PPC-1 tox = kills PPC-1 cells | shares compounds with PPC-1+TRAIL kill | PPC-1 viability, ATPlite luminescence, overnight | cytotoxicity, % at 5 µM | 1,200 tested, 50% active | AID 1447;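 active means reconfirmed compounds whose average cytotoxicity reaches 50% or more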
HSP90 confirm = HSP90 inhibition, confirmation assay; shares compounds with HSP90 inh; rabbit reticulocyte lysate, luciferase refolding luminescence, 3 h; inhibition, % at 5.9 µM; 2,300 tested, 64% active; in the data active means inhibition above about 18%
luciferase ctr = counter-screen for HSP90 inhibitors: inhibitors of firefly luciferase | shares compounds with HSP90 inh | purified native firefly luciferase, luminescence | inhibition, % at 5.9 µM | 2,300 tested, 48% active | AID 1847;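 active means inhibition above the mean inhibition of all tested sample wells plus 3 SD, cut at about 10% in these data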
Target sequence (P08659 whole entry, looked up): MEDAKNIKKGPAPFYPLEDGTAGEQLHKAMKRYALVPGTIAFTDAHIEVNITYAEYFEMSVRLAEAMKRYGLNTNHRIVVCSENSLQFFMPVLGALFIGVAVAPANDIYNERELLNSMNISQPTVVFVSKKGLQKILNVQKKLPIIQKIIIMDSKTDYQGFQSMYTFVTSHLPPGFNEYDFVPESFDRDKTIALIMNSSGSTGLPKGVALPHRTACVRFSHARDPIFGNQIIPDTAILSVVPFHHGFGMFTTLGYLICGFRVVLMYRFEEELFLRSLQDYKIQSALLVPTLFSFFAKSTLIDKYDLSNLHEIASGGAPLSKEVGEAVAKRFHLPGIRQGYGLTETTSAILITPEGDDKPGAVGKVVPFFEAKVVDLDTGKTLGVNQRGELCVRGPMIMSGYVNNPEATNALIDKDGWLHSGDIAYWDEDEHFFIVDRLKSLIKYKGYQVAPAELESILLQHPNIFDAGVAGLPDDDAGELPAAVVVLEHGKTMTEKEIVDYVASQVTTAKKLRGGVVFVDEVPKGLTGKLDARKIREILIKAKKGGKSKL
Large screens that a line does not name were inactive (follow-up assays come after a bar, where shown).

Cc1ccc(-c2nc3n(n2)Cc2ccccc2-3)cc1	STAT3 inh-1 49, C8 TRAIL sens 86, PPC-1+TRAIL kill 75, HSP90 inh 21 | STAT3 inh-2 inactive | NFkB inh STAT3ct 18 | STAT1 inh STAT3c inactive | PPC-1 tox 74 | HSP90 confirm 67 | luciferase ctr 61
Clc1ccc(-n2ncc3c(N4CCCCCC4)ncnc32)cc1	STAT3 inh-1 87, C8 TRAIL sens 84, PPC-1+TRAIL kill 63, HSP90 inh 63 | STAT3 inh-2 71 | NFkB inh STAT3ct 49 | STAT1 inh STAT3c inactive | PPC-1 tox 68 | HSP90 confirm 83 | luciferase ctr 86
COc1cccc(N=Nc2ccc(O)c3ncccc23)c1	none (no result: STAT3 inh-1, STAT1 blocker, STAT3 activator, PPC-1+TRAIL kill)
COc1ccccc1Nc1nnc(SCC2CCCCO2)s1 (stereo not given)	STAT3 inh-1 64, C8 TRAIL sens 70, PPC-1+TRAIL kill 65, HSP90 inh 32 | STAT3 inh-2 inactive | NFkB inh STAT3ct inactive | STAT1 inh STAT3c inactive | PPC-1 tox 65 | HSP90 confirm 38 | luciferase ctr 39
CC(C)C(=O)Nc1nnc(-c2ccccc2)o1	none
Cc1[nH]nc2c1C1(CCN(C(=O)OCc3ccccc3)CC1)C(C#N)=C(N)O2	STAT3 inh-1 49, HSP90 inh 24 | STAT3 inh-2 inactive | NFkB inh STAT3ct inactive | STAT1 inh STAT3c inactive | HSP90 confirm inactive | luciferase ctr inactive
Cc1ccc(C(=O)/C=C2\NCC(C)NC2=O)cc1 (stereo not given)	STAT3 inh-1 65, HSP90 inh 37 | STAT3 inh-2 inactive | NFkB inh STAT3ct inactive | STAT1 inh STAT3c inactive | HSP90 confirm 56 | luciferase ctr 43
N#Cc1ccc(NC(=O)c2cccs2)nc1	none (no result: STAT3 inh-1, STAT1 blocker, STAT3 activator, PPC-1+TRAIL kill)
O=C(O)CCCCCn1c(SCC(=O)c2ccc(O)c(O)c2)nc2ccsc2c1=O	none
CCN1CCN(/C=N/c2nc3c(s2)CCCC3)CC1	STAT3 inh-1 52, HSP90 inh 65 | STAT3 inh-2 inactive | NFkB inh STAT3ct inactive | STAT1 inh STAT3c inactive | HSP90 confirm 72 | luciferase ctr 42
O=C(O)c1cccc(-c2nnn(Cc3ccccc3Cl)n2)c1	STAT3 inh-1 70, STAT1 blocker 44, HSP90 inh 59 | STAT3 inh-2 61 | NFkB inh STAT3ct 37 | STAT1 inh STAT3c 40 | HSP90 confirm 77 | luciferase ctr 81
Cc1ccc(C(=O)Nc2ccc3nccnc3c2)cc1	STAT3 inh-1 52, C8 TRAIL sens 76, PPC-1+TRAIL kill 74, HSP90 inh 26 | STAT3 inh-2 inactive | NFkB inh STAT3ct inactive | STAT1 inh STAT3c inactive | PPC-1 tox 74 | HSP90 confirm 33 | luciferase ctr inactive
Cc1ccc2nc(-c3ccc(NC(=O)CN4C(=O)c5ccccc5C4=O)cc3)sc2c1	none
CSc1ccccc1OCc1cc(C(=O)NCc2csc(C(C)C)n2)no1	none (no result: STAT3 inh-1, STAT1 blocker, STAT3 activator, PPC-1+TRAIL kill)
Cc1ccc(C2/C(=C(\O)c3cnn(-c4ccccc4)c3C)C(=O)C(=O)N2CCN(C)C)o1 (stereo not given)	none (no result: PPC-1+TRAIL kill)
N/C(=N\OC(=O)c1cccc(Cl)c1)c1ccccn1	STAT3 inh-1 74, C8 TRAIL sens 56, HSP90 inh 34 | STAT3 inh-2 inactive | NFkB inh STAT3ct inactive | STAT1 inh STAT3c inactive | HSP90 confirm 31 | luciferase ctr 76
Cc1ccc(-c2nc3cc(NC(=O)C(C)C)ccc3o2)cc1C	STAT3 inh-1 61, HSP90 inh 34 | STAT3 inh-2 inactive | NFkB inh STAT3ct inactive | STAT1 inh STAT3c inactive | HSP90 confirm 53 | luciferase ctr 54
Cc1ccsc1/C=C/C1=NCCCN1C	none
Cc1cc(NC(=O)c2ccc3c(c2)OCCO3)no1	STAT3 inh-1 74, C8 TRAIL sens 87, HSP90 inh 27 | STAT3 inh-2 inactive | NFkB inh STAT3ct inactive | STAT1 inh STAT3c inactive | HSP90 confirm 58 | luciferase ctr 49
CCCCN(C)C(=O)c1cc2cc3ccc(OC)cc3nc2s1	STAT3 inh-1 50, C8 TRAIL sens 68, HSP90 inh 30 | STAT3 inh-2 inactive | NFkB inh STAT3ct inactive | STAT1 inh STAT3c inactive | PPC-1 tox inactive | HSP90 confirm 39 | luciferase ctr 27
Cn1c(SCC(=O)NC(C)(C)C)nnc1-c1ccc(C(C)(C)C)cc1	none
COC(=O)c1nn(-c2ccc3c(c2)CCN3C(C)=O)cc1O	STAT3 inh-1 100, C8 TRAIL sens 81, PPC-1+TRAIL kill 76, HSP90 inh 85 | STAT3 inh-2 84 | NFkB inh STAT3ct inactive | STAT1 inh STAT3c inactive | HSP90 confirm 88 | luciferase ctr 74
COc1cc(/C=C/c2ccc(O)cc2)cc(OC)c1	none (no result: STAT3 inh-1, STAT1 blocker, STAT3 activator)
CCCC1(c2ccccc2)NC(=O)N(CC(=O)Nc2ccc(N3CCOCC3)cc2)C1=O (stereo not given)	none (no result: STAT3 inh-1, STAT1 blocker, STAT3 activator, PPC-1+TRAIL kill, HSP90 inh)
COc1ccc(-c2cc3nc(C)cc(N)n3n2)cc1	STAT3 inh-1 69, C8 TRAIL sens 84, PPC-1+TRAIL kill 81, HSP90 inh 42 | STAT3 inh-2 inactive | NFkB inh STAT3ct inactive | STAT1 inh STAT3c inactive | HSP90 confirm 61 | luciferase ctr 41
Cc1cc(C(=O)CSc2nc3ccccc3[nH]2)c(C)n1CC1CCCO1 (stereo not given)	STAT3 inh-1 97, C8 TRAIL sens 76, HSP90 inh 49 | STAT3 inh-2 63 | NFkB inh STAT3ct 22 | STAT1 inh STAT3c inactive | HSP90 confirm 66 | luciferase ctr 67
Cc1ccc(N2C(=O)Nc3ccc(Br)cc3C2(O)C(=O)NCCCN(C)C)cc1C (stereo not given)	none
O=C(Nc1ccc(CN2CCOCC2)cc1)c1cc2ccccn2n1	STAT3 inh-1 76, HSP90 inh 45 | STAT3 inh-2 inactive | NFkB inh STAT3ct inactive | STAT1 inh STAT3c inactive | HSP90 confirm 61 | luciferase ctr 41
COc1cc2ccc(-c3ccc4ccccc4n3)cc2cc1OC	none (no result: STAT3 inh-1, STAT1 blocker, STAT3 activator, PPC-1+TRAIL kill, HSP90 inh)
